According to ChEMBL document CHEMBL4706770, “SD-91 as A Potent and Selective STAT3 Degrader Capable of Achieving Complete and Long-Lasting Tumor Regression” (ACS Med Chem Lett, 2021):
Calls of active or inactive are those of the source. The calls are words filed in the database; no cut-off is given here.

Key:
[1] = biological target: T1, Signal transducer and activator of transcription 6 (Homo sapiens) (UniProt P42226); experiment: Induction of STAT6 degradation in human SU-DHL-1 cells at 0.25 to 100 uM incubated for 14 hrs by Western blot analysis; assay type: cell-based; details: dose 0.25-100 µM
T1 sequence (whole entry): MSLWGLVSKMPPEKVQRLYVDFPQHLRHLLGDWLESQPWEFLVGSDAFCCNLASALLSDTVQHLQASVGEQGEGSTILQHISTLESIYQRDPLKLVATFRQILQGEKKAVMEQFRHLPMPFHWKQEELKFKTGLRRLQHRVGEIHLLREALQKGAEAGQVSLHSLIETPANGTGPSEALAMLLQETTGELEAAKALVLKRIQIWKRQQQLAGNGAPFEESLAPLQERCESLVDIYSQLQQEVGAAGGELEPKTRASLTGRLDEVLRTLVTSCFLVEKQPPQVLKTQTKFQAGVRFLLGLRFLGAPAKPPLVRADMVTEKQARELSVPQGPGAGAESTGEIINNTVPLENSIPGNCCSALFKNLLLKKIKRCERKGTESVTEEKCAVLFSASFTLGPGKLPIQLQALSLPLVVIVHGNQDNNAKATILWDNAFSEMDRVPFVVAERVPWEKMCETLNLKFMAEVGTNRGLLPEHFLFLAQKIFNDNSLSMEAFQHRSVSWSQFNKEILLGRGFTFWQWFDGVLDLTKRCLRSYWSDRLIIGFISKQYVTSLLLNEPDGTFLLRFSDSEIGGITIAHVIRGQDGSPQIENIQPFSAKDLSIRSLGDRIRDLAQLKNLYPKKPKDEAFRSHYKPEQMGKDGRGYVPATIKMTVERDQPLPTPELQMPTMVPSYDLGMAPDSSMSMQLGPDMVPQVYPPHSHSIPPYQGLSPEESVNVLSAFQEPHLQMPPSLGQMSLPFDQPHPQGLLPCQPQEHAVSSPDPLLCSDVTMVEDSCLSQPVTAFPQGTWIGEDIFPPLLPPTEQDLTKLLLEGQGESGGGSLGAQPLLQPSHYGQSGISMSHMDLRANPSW

[2] = biological target: Signal transducer and activator of transcription 3 (Homo sapiens, UniProt P40763); experiment: Induction of STAT3 degradation in human SU-DHL-1 cells at 0.25 to 100 uM incubated for 14 hrs by Western blot analysis; assay type: cell-based; details: dose 0.25-100 µM
[3] = biological target: T1, Signal transducer and activator of transcription 6 (Homo sapiens); experiment: Induction of STAT6 degradation in human MOLM16 cells at 0.25 to 100 uM incubated for 4 hrs by Western blot analysis; assay type: cell-based; details: dose 0.25-100 µM
How it was run: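 Cells treated 4 h with compounds across 25 nM to 100 μM; STAT proteins detected by Western blot with GAPDH as loading control; STAT3 DC50 estimated by densitometry of STAT3 relative to GAPDH. Applies to MOLM-16 for all STATs, and to SU-DHL-1 and SUP-M2 for STAT3.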

[4] = biological target: Signal transducer and activator of transcription 2 (Homo sapiens, UniProt P52630); experiment: Induction of STAT2 degradation in human SU-DHL-1 cells at 0.25 to 100 uM incubated for 14 hrs by Western blot analysis; assay type: cell-based; details: dose 0.25-100 µM
How it was run: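 SU-DHL-1 or SUP-M2 cells treated over 25 nM to 100 μM. STAT family proteins assessed by Western blot.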

[5] = Antiproliferative activity against human SUP-M2 cells assessed as cell growth inhibition incubated for 4 days by CellTiter-Glo asssay; assay type: functional, cell-based, SUPM2; details: SUP-M2, 96 h
How it was run: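 Growth inhibition tested in MOLM-16 acute leukemia and SU-DHL-1 and SUP-M2 lymphoma cell lines.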

[6] = biological target: T2, Signal transducer and activator of transcription 5A (Homo sapiens) (UniProt P42229); experiment: Induction of STAT5 degradation in human SUP-M2 cells at 0.25 to 100 uM incubated for 14 hrs by Western blot analysis; assay type: cell-based; details: SUPM2, dose 0.25-100 µM
T2 sequence (whole entry): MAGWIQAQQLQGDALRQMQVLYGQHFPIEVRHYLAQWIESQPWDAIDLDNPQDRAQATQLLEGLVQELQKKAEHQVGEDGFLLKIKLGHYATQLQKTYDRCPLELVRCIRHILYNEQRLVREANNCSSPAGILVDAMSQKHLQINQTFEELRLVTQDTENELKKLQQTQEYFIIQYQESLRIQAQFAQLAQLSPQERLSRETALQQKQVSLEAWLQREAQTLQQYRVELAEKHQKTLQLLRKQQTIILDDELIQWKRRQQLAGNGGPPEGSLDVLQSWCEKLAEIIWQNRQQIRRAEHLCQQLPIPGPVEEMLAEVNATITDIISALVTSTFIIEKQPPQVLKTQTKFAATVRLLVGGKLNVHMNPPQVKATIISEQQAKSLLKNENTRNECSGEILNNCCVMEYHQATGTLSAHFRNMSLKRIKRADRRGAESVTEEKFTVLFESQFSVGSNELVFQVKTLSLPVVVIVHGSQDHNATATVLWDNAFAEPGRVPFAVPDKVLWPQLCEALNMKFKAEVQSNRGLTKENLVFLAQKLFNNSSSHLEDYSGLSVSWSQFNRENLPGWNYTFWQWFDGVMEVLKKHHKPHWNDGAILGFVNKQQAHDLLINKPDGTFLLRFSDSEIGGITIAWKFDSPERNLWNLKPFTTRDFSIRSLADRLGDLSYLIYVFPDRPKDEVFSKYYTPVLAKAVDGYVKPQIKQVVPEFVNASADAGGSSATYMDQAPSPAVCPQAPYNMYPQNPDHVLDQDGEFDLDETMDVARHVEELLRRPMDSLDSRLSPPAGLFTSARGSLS

[7] = biological target: T1, Signal transducer and activator of transcription 6 (Homo sapiens); experiment: Induction of STAT6 degradation in human SUP-M2 cells at 0.25 to 100 uM incubated for 14 hrs by Western blot analysis; assay type: cell-based; details: SUPM2, dose 0.25-100 µM
[8] = Drug uptake in SCID mouse xenografted with human MOLM16 cells assessed as drug level in plasma at 50 mg/kg, iv measured after 1 hrs by LC-MS/MS; assay type: ADME, organism-based
How it was run: (§1)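 SCID mice bearing MOLM-16 xenografts given a single iv dose of 50 mg/kg. Concentrations of parent and hydrolysis product measured in plasma (ng/mL) and tumor tissue (ng/g) at 1, 6 and 24 h.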

[9] = Drug uptake in SCID mouse xenografted with human MOLM16 cells assessed as drug level in plasma at 50 mg/kg, iv measured after 6 hrs by LC-MS/MS; assay type: ADME, organism-based; how it was run: as §1
[10] = Drug uptake in SCID mouse xenografted with human MOLM16 cells assessed as drug level in tumor tissue at 50 mg/kg, iv measured after 1 hrs by LC-MS/MS; assay type: ADME, organism-based; details: read-out: Drug uptake; how it was run: as §1
[11] = Drug uptake in SCID mouse xenografted with human MOLM16 cells assessed as drug level in tumor tissue at 50 mg/kg, iv measured after 6 hrs by LC-MS/MS; assay type: ADME, organism-based; details: read-out: Drug uptake; how it was run: as §1
[12] = Drug metabolism in complete cell culture medium assessed as 5-amino-4-(4-(8-((5S,8S,10aR)-8-((S)-5-amino-1-(benzhydrylamino)-1,5-dioxopentan-2-ylcarbamoyl)-6-oxo-5-(5-(phosphonocarbonyl)-1H-indole-2-carboxamido)octahydropyrrolo[1,2-a][1,5]diazocin-3(4H)-yl)-8-oxooct-1-ynyl)-1-oxoisoindolin-2-yl)-5-oxopentanoic acid after 96 hrs by LC/MS/MS analysis
How it was run: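 Parent compound incubated in the cell culture medium used for the cellular assays, with or without cells, at 37 °C. Percentages of the hydrolysis product and the glutarimide ring-opened product measured at time points up to 96 h.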

Signal transducer and activator of transcription 2, sequence (P52630 whole entry): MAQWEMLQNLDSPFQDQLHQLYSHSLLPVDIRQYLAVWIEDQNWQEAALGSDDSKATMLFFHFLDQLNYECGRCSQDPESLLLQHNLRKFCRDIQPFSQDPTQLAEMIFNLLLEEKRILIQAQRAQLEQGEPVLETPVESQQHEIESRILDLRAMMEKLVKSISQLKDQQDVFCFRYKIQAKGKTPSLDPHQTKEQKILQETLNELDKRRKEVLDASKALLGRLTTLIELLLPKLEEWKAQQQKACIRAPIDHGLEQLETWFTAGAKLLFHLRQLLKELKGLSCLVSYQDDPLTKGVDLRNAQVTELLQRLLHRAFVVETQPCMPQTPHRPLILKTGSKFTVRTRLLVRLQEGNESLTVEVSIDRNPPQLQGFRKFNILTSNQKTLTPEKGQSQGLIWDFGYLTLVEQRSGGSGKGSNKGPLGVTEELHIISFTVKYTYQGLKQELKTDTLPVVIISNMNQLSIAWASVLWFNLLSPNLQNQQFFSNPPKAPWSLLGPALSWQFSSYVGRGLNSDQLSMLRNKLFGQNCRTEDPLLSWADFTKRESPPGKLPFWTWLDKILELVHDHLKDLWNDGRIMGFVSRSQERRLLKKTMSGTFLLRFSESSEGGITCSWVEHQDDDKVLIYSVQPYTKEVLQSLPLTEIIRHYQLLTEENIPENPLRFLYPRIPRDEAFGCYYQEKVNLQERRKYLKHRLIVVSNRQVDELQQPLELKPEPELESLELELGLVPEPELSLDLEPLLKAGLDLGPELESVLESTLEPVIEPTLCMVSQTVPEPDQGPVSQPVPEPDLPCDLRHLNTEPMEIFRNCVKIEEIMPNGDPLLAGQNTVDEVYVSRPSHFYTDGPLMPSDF
Signal transducer and activator of transcription 3, sequence (P40763 whole entry): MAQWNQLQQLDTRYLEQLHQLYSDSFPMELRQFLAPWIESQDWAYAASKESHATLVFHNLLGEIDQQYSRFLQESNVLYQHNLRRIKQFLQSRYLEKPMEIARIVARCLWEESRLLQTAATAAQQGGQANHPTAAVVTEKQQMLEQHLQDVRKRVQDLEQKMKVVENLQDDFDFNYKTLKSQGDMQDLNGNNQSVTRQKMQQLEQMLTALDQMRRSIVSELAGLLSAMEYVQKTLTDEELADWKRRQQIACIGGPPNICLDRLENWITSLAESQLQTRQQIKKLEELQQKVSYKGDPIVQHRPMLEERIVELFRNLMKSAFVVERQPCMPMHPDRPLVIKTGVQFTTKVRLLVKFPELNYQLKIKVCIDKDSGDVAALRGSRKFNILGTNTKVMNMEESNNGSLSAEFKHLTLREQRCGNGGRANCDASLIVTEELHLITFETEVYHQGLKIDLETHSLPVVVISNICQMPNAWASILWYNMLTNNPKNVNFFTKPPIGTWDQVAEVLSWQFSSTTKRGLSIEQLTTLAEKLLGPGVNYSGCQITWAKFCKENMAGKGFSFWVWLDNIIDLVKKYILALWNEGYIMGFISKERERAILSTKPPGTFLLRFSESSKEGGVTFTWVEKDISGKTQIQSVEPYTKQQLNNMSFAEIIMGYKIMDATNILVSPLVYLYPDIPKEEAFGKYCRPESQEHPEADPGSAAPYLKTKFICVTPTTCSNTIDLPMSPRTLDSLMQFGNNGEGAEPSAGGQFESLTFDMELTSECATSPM

Compound	Activity [1]	Activity [2]	Activity [3]	Activity [4]	IC50 [5]	Activity [6]	Activity [7]	concentration at 1 h [8]	concentration at 6 h [9]	concentration at 1 h [10]	concentration at 6 h [11]	Drug metabolism [12]
CC(=O)N1CC[C@H]2CC[C@@H](C(=O)N[C@@H](CCC(N)=O)C(=O)NC(c3ccccc3)c3ccccc3)N2C(=O)[C@@H](NC(=O)c2cc3cc(C(=O)P(=O)(O)O)ccc3[nH]2)C1	inactive	inactive	inactive	inactive	> 10000 nM	inactive	inactive					
NC(=O)CC[C@H](NC(=O)[C@@H]1CC[C@@H]2CCN(C(=O)CCCCCC#Cc3cccc4c3CN(C3CCC(=O)NC3=O)C4=O)C[C@H](NC(=O)c3cc4cc(C(=O)P(=O)(O)O)ccc4[nH]3)C(=O)N21)C(=O)NC(c1ccccc1)c1ccccc1 (stereo partly drawn)	inactive	Active	inactive	inactive	460 nM	inactive	inactive	85.5 µg/mL	49.2 µg/mL	16200 ng/g	4780 ng/g	< 10%
CC(=O)N1CC[C@H]2CC[C@@H](C(=O)N[C@@H](CCC(N)=O)C(=O)NC(c3ccccc3)c3ccccc3)N2C(=O)[C@@H](NC(=O)c2cc3cc(C(F)(F)P(=O)(O)O)ccc3[nH]2)C1	inactive	inactive	inactive	inactive	> 10000 nM	inactive	inactive					
NC(=O)CC[C@H](NC(=O)[C@@H]1CC[C@@H]2CCN(C(=O)CCCCCC#Cc3cccc4c3CN(C3CCC(=O)NC3=O)C4=O)C[C@H](NC(=O)c3cc4cc(C(F)(F)P(=O)(O)O)ccc4[nH]3)C(=O)N21)C(=O)NC(c1ccccc1)c1ccccc1 (stereo partly drawn)		inactive			530 nM			103 µg/mL	1.29 µg/mL	7720 ng/g	580 ng/g	10%
